In ChEMBL document CHEMBL1129688, “ATP-citrate lyase as a target for hypolipidemic intervention. Design and synthesis of 2-substituted butanedioic acids as novel, potent inhibitors of the enzyme” (J Med Chem, 1996):
Each block holds one molecule with its values, some of them ahead of it.

Legend:
HepG2 [1] = assay: Percent reduction of fatty acid synthesis in human hepatoma cell line HepG2 at 1000 uM concentration; assay type: functional
Method in brief: (§1)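 HepG2 cells were grown in DMEM with Hepes, bicarbonate, glutamine and 10% FCS to 80–90% confluence, then kept overnight serum-free. Vehicle or compound was added at the stated final concentration for 2.5 h. ³H2O (71 μCi/mmol) was present for the final 90 min. Synthesis rates came from ³H incorporated into cellular cholesterol or fatty acids, relative to vehicle control.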

HepG2 [2] = assay: Percent reduction of fatty acid synthesis in human hepatoma cell line HepG2 at 20 uM concentration; assay type: functional; design: scale not given: the % may be the effect or the level left; method in brief: as §1
HepG2 [3] = assay: Percent control of ATP levels in human hepatoma cell line HepG2 at […] uM concentration; assay type: functional
HepG2 [4] = assay: Percent reduction of cholesterol synthesis in human hepatoma cell line HepG2 at 1000 uM concentration; assay type: functional; method in brief: as §1
ATP-citrate synthase = target: T1, ATP-citrate synthase (Rattus norvegicus, UniProt P16638); assay: Inhibition of recombinant ATP-Citrate Lyase activity as […] dehydrogenase catalyzed reduction of oxaloacetate by NADH; conditions: in the assay text read “purified rat ATP-Citrate Lyase” for “recombinant ATP-Citrate Lyase”
T1 sequence (P16638 whole entry): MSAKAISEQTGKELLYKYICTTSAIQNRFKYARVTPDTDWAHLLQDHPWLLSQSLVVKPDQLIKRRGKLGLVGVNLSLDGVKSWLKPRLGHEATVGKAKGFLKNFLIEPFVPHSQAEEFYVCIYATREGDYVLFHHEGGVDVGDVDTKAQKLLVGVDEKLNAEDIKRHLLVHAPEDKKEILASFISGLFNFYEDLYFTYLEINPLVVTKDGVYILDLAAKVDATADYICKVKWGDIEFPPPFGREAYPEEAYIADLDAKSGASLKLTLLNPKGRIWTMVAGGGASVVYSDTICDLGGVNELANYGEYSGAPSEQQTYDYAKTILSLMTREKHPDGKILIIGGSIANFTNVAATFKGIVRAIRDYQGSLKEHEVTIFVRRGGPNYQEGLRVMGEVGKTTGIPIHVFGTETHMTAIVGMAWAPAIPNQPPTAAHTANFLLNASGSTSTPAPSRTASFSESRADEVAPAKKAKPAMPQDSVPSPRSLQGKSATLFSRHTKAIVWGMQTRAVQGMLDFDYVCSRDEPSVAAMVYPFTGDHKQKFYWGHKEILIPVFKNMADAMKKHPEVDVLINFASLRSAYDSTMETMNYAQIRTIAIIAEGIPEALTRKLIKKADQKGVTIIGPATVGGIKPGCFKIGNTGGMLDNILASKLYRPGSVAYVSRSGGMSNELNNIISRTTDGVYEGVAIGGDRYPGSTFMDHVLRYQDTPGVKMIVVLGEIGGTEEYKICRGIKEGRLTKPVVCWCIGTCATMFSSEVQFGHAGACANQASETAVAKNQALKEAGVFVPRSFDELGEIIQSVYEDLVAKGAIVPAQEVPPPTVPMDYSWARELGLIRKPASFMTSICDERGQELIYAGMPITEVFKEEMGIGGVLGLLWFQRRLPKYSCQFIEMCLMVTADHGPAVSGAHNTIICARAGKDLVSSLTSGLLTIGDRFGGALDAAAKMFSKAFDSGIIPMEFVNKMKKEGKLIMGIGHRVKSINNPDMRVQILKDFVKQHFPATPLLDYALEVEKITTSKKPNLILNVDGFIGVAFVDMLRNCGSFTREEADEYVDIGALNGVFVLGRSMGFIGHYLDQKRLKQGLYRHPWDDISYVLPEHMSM
Method in brief: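 Purified rat ACL or recombinant human ACL was assayed by coupling oxaloacetate formation to malate dehydrogenase reduction with NADH. Buffer: Tris 100 mM pH 8.0, MgCl2 10 mM, KCl 10 mM, DTT 10 mM, plus ATP and NADH. CoA was 200 μM, and citrate was added to 100 μM (its Km) to start the reaction. A340 decrease was followed over 20 min. Ki came from fitting v = Vmax/(2 + [I]/Ki), assuming citrate-competitive inhibition.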

HepG2 [5] = assay: Percent control of ATP levels in human hepatoma cell line HepG2 at 20 uM concentration; assay type: functional
Method in brief: (§2)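 Serum-starved HepG2 cells (grown to 80–90% confluence in DMEM/10% FCS, then overnight without serum) were exposed to vehicle or compound at the stated final concentration for 2.5 h. Cellular ATP was then measured as a toxicity check and expressed as % of vehicle control.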

HepG2 [6] = assay: Percent reduction of cholesterol synthesis in human hepatoma cell line HepG2 at 20 uM concentration; assay type: functional; design: scale not given: the % may be the effect or the level left; method in brief: as §1
HepG2 [7] = assay: Percent reduction of fatty acid synthesis in human hepatoma cell line HepG2 at 100 uM concentration; assay type: functional; design: scale not given: the % may be the effect or the level left; method in brief: as §1
HepG2 [8] = assay: Percent control of ATP levels in human hepatoma cell line HepG2 at 10 uM concentration; assay type: functional; method in brief: as §2
HepG2 [9] = assay: Percent control of ATP levels in human hepatoma cell line HepG2 at 30 uM concentration; assay type: functional; method in brief: as §2
HepG2 [10] = assay: Percent control of ATP levels in human hepatoma cell line HepG2 at 100 uM concentration; assay type: functional; method in brief: as §2
HepG2 [11] = assay: Percent reduction of cholesterol synthesis in human hepatoma cell line HepG2 at 100 uM concentration; assay type: functional; design: scale not given: the % may be the effect or the level left; method in brief: as §1
HepG2 [12] = assay: Percent control of ATP levels in human hepatoma cell line HepG2 at 300 uM concentration; assay type: functional; method in brief: as §2
HepG2 [13] = assay: Percent control of ATP levels in human hepatoma cell line HepG2 at 1000 uM concentration; assay type: functional; method in brief: as §2
HepG2 [14] = assay: Percent reduction of fatty acid synthesis in human hepatoma cell line HepG2 at 300 uM concentration; assay type: functional; design: scale not given: the % may be the effect or the level left; method in brief: as §1
HepG2 [15] = assay: Percent reduction of cholesterol synthesis in human hepatoma cell line HepG2 at 300 uM concentration; assay type: functional; design: scale not given: the % may be the effect or the level left; method in brief: as §1
HepG2 [16] = assay: Percent reduction of cholesterol synthesis in human hepatoma cell line, HepG2 at 100 uM concentration; assay type: functional; design: scale not given: the % may be the effect or the level left; method in brief: as §1
HepG2 [17] = assay: Percent control of ATP levels in human hepatoma cell line, HepG2 at 100 uM concentration; assay type: functional; method in brief: as §2
HepG2 [18] = assay: Percent control of ATP levels in human hepatoma cell line, HepG2 at 1000 uM concentration; assay type: functional; method in brief: as §2

- Ki (ATP-citrate synthase): 6.8 µM
Compound: O=C(O)CC(O)(CSCCCCCc1ccc(Cl)cc1Cl)C(=O)O (stereo unspecified)
- Fatty acid synthesis (% of vehicle control) (HepG2 [1]): 16%
- Control (HepG2 [2]): 96%
- Control (HepG2 [3]): 84%
- Cholesterol synthesis (% of vehicle control) (HepG2 [4]): 14%
- Control (HepG2 [5]): 102%
- Control (HepG2 [6]): 104%

Compound: CCOC(=O)CC(O)(CSCCCCCCc1ccc(Cl)cc1Cl)C(=O)OCC (stereo unspecified)
- Control (HepG2 [7]): 6%
- Control (HepG2 [8]): 91%
- Control (HepG2 [9]): 86%
- Control (HepG2 [10]): 81%
- Control (HepG2 [11]): 3%

Compound: O=C(O)C[C@@](O)(C(=O)O)[C@H](O)C(=O)O
- Control (HepG2 [12]): 103%
- Control (HepG2 [7]): 87%
- Fatty acid synthesis (% of vehicle control) (HepG2 [1]): 57%
- Control (HepG2 [10]): 100%
- Control (HepG2 [13]): 104%
- Cholesterol synthesis (% of vehicle control) (HepG2 [4]): 15%
- Control (HepG2 [14]): 79%
- Control (HepG2 [15]): 40%
- Control (HepG2 [16]): 110%

Compound: CC(=O)OCOC(=O)CC(O)(CSCCCCCCc1ccc(Cl)cc1Cl)C(=O)OCOC(C)=O (stereo unspecified)
- Control (HepG2 [7]): 100%
- Fatty acid synthesis (% of vehicle control) (HepG2 [1]): 16%
- Control (HepG2 [17]): 111%
- Cholesterol synthesis (% of vehicle control) (HepG2 [4]): 13%
- Control (HepG2 [18]): 60%
